Active and inactive are the calls of the source. The rule behind the calls is not given here.
How the values were obtained:
Danio rerio [1] = species on record: Danio rerio; experiment: Toxicity in Zebrafish embryo assessed as induction of changes in fins region at 1 uM; format: organism-based; conditions: in vivo
Summary of the method: (§1)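 Embryos at 1 dpf dechorionated with 0.5 mg/ml pronase E and washed in E3. Exposed 6 per well to compound serially diluted in E3 with a final 0.1% DMSO, at 28.5 °C until 5 dpf. Embryos then washed, anaesthetised with 0.008% tricaine and scored blind for body shape, somites, notochord, tail, intestine, fins, brain, jaws, heart, liver and swim bladder. Phenobarbital (3 mM) served as positive control.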

Danio rerio [2] = species on record: Danio rerio; experiment: Teratogenicity in Zebrafish embryo incubated at 28.5 degC until 5 days post fertilization; format: ADME, organism-based; conditions: in vivo, 120 h; summary of the method: as §1
Danio rerio [3] = species on record: Danio rerio; experiment: Teratogenicity in Zebrafish embryo at 1 to 30 uM incubated at 28.5 degC until 5 days post fertilization; format: ADME, organism-based; conditions: in vivo, 120 h; summary of the method: as §1
Danio rerio [4] = species on record: Danio rerio; experiment: Induction of apoptosis in Zebrafish embryo at 3 to 30 uM incubated for 24 to 48 hrs by acridine orange based fluorescence microscopy; format: functional, organism-based
Summary of the method: (§2)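 Embryos dechorionated by hand at 24 hpf, 6 per well in two sets, in 0.1% DMSO. Compound added from serially diluted working stocks, kept at 28 °C for 24 h and 48 h. Washed three times in E3, stained 30 min with acridine orange ([…]) in E3, rinsed twice, then examined for apoptosis.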

Danio rerio [5] = species on record: Danio rerio; experiment: Toxicity in Zebrafish embryo assessed as induction of changes in heart region at 1 uM; format: organism-based; conditions: in vivo; summary of the method: as §1
Danio rerio [6] = species on record: Danio rerio; experiment: Induction of apoptosis in Zebrafish embryo incubated for 24 to 48 hrs by acridine orange based fluorescence microscopy; format: functional, organism-based; summary of the method: as §2
Danio rerio [7] = species on record: Danio rerio; experiment: Hepatotoxicity in Zebrafish embryo at 1 to 10 uM incubated at 28 degC until 7 days post fertilization; format: organism-based; conditions: in vivo, 168 h
Summary of the method: (§3)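 Larvae at 4 dpf exposed in 24-well plates, 6 per well in 0.1% DMSO, to final 1, 3, 10 and 30 concentrations, incubated at 28 °C until 7 dpf. Washed in E3 and anaesthetised with tricaine. Images scored for liver size, liver degeneration and yolk sac retention as percentages. Amiodarone served as positive control.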

Danio rerio [8] = species on record: Danio rerio; experiment: Hepatotoxicity in Zebrafish embryo at 28 degC until 7 days post fertilization; format: organism-based; conditions: in vivo, 168 h; summary of the method: as §3
Danio rerio [9] = species on record: Danio rerio; experiment: Toxicity in Zebrafish embryo at 1 to 30 uM; format: organism-based; conditions: in vivo; summary of the method: as §1
Danio rerio [10] = species on record: Danio rerio; experiment: Toxicity in Zebrafish embryo assessed as induction of changes in swim bladder region at 1 uM; format: organism-based; conditions: in vivo; summary of the method: as §1
Danio rerio [11] = species on record: Danio rerio; experiment: Toxicity in Zebrafish embryo assessed as induction of changes in notochords at 1 uM; format: organism-based, Notochord; conditions: in vivo; summary of the method: as §1
Danio rerio [12] = species on record: Danio rerio; experiment: Toxicity in Zebrafish embryo assessed as induction of changes in tail region at 1 uM; format: organism-based; conditions: in vivo; summary of the method: as §1
Danio rerio [13] = species on record: Danio rerio; experiment: Toxicity in Zebrafish embryo assessed as induction of changes in lower jaw region at 1 uM; format: organism-based; conditions: in vivo; summary of the method: as §1
Danio rerio [14] = species on record: Danio rerio; experiment: Toxicity in Zebrafish embryo assessed as induction of changes in liver region at 1 uM; format: organism-based; conditions: in vivo; summary of the method: as §1
[15] = Therapeutic index, ratio of NOAEL in Zebrafish embryos to apoptotic EC50 in Zebrafish embryos; format: organism-based, Danio rerio; conditions: read-out: TI
[16] = molecular target: 3',5'-cyclic-AMP phosphodiesterase 4B (Homo sapiens) (UniProt Q07343); experiment: Inhibition of recombinant His-tagged PDE4B1 (unknown origin) expressed in Sf9 cells at 30 uM pre-incubated for 15 mins before cAMP substrate addition by luminescence assay
3',5'-cyclic-AMP phosphodiesterase 4B (Homo sapiens), sequence (Q07343 whole entry): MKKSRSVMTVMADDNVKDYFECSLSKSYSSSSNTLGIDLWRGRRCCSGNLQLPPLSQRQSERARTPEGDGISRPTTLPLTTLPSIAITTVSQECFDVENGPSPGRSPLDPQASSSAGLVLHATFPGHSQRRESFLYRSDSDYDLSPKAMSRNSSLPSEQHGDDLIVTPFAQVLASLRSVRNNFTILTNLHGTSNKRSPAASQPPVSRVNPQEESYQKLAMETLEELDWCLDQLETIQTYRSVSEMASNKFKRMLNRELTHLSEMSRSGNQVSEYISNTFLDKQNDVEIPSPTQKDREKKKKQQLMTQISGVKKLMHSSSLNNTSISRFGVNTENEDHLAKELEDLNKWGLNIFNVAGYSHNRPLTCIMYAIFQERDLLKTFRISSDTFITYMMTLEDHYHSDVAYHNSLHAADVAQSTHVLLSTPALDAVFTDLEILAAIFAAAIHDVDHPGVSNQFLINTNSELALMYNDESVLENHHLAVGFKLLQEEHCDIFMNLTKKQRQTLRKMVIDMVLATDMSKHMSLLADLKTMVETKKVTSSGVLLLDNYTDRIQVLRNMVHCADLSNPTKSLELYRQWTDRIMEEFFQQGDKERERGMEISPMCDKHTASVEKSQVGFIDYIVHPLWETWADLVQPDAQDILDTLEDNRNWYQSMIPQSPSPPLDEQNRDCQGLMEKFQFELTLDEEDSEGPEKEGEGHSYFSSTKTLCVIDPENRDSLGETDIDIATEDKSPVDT
Summary of the method: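 PDE4B1 purified in house (10 ng) pre-incubated 15 min with compound or DMSO vehicle. cAMP substrate ([…]) added for 1 h, then reaction stopped and detection reagent applied 10 min in the dark. Luminescence (RLU) read. % inhibition = (RLU vehicle − RLU inhibitor)/RLU vehicle × 100.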

Danio rerio [17] = species on record: Danio rerio; experiment: Toxicity in Zebrafish embryo assessed as induction of changes in body shape at 1 uM; format: organism-based; conditions: in vivo; summary of the method: as §1
Danio rerio [18] = species on record: Danio rerio; experiment: Toxicity in Zebrafish embryo assessed as induction of changes in intestine region at 1 uM; format: organism-based; conditions: in vivo; summary of the method: as §1
Danio rerio [19] = species on record: Danio rerio; experiment: Toxicity in Zebrafish embryo assessed as induction of changes in somites at 1 uM; format: organism-based; conditions: in vivo; summary of the method: as §1
Danio rerio [20] = species on record: Danio rerio; experiment: Induction of apoptosis in Zebrafish embryo at 1 uM incubated for 24 to 48 hrs by acridine orange based fluorescence microscopy; format: functional, organism-based; summary of the method: as §2
Danio rerio [21] = species on record: Danio rerio; experiment: Hepatotoxicity in Zebrafish embryo at 30 uM incubated at 28 degC until 7 days post fertilization; format: organism-based; conditions: in vivo, 168 h; summary of the method: as §3
Danio rerio [22] = species on record: Danio rerio; experiment: Toxicity in Zebrafish embryo assessed as induction of changes in brain region at 1 uM; format: organism-based; conditions: in vivo; summary of the method: as §1
Danio rerio [23] = species on record: Danio rerio; experiment: Toxicity in Zebrafish embryo assessed as induction of changes in upper jaw region at 1 uM; format: organism-based; conditions: in vivo; summary of the method: as §1
Danio rerio [24] = species on record: Danio rerio; experiment: Toxicity in Zebrafish embryo assessed as induction of changes in liver region at 3000 uM; format: organism-based; conditions: in vivo
Summary of the method: (§4)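 Embryos at 1 dpf were dechorionated with 0.5 mg/ml pronase E and washed in E3. They were exposed in groups of 6 to compound serially diluted in E3 (final 0.1% DMSO) at 28.5 °C until 5 dpf. Embryos were then washed, anesthetized with 0.008% tricaine, and scored blinded for morphology of body shape, somites, notochord, tail, intestine, fins, brain, jaws, heart, liver and swim bladder.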

Danio rerio [25] = species on record: Danio rerio; experiment: Toxicity in Zebrafish embryo assessed as induction of changes in heart region at 3000 uM; format: organism-based; conditions: in vivo; summary of the method: as §4
Danio rerio [26] = species on record: Danio rerio; experiment: Toxicity in Zebrafish embryo assessed as induction of changes in brain region at 3000 uM; format: organism-based; conditions: in vivo
Summary of the method: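 Zebrafish embryos collected at 1 dpf, staged, dechorionated with 0.5 mg/ml pronase E and washed in E3 medium. Compound serially diluted in E3 with 0.1% DMSO final. Six embryos per well, exposed at 28.5 °C until 5 dpf, then washed, anaesthetised with 0.008% tricaine and scored for morphology (body shape, somites, notochord, tail, intestine, fins, brain, jaws, heart, liver, swim bladder). Blinded; phenobarbital 3 mM positive control.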

Danio rerio [27] = species on record: Danio rerio; experiment: Toxicity in Zebrafish embryo assessed as induction of changes in fins region at 3000 uM; format: organism-based; conditions: in vivo; summary of the method: as §4
Danio rerio [28] = species on record: Danio rerio; experiment: Toxicity in Zebrafish embryo assessed as induction of changes in body shape at 3000 uM; format: organism-based; conditions: in vivo; summary of the method: as §4
Danio rerio [29] = species on record: Danio rerio; experiment: Toxicity in Zebrafish embryo assessed as induction of changes in swim bladder region at 3000 uM; format: organism-based; conditions: in vivo; summary of the method: as §4
Danio rerio [30] = species on record: Danio rerio; experiment: Toxicity in Zebrafish embryo assessed as induction of changes in tail region at 3000 uM; format: organism-based; conditions: in vivo; summary of the method: as §4
Danio rerio [31] = species on record: Danio rerio; experiment: Toxicity in Zebrafish embryo assessed as induction of changes in notochords at 3000 uM; format: organism-based, Notochord; conditions: in vivo; summary of the method: as §4
Danio rerio [32] = species on record: Danio rerio; experiment: Toxicity in Zebrafish embryo assessed as induction of changes in upper jaw region at 3000 uM; format: organism-based; conditions: in vivo; summary of the method: as §4
Danio rerio [33] = species on record: Danio rerio; experiment: Toxicity in Zebrafish embryo assessed as induction of changes in intestine region at 3000 uM; format: organism-based; conditions: in vivo; summary of the method: as §4
Danio rerio [34] = species on record: Danio rerio; experiment: Toxicity in Zebrafish embryo assessed as induction of changes in somites at 3000 uM; format: organism-based; conditions: in vivo; summary of the method: as §4
Danio rerio [35] = species on record: Danio rerio; experiment: Toxicity in Zebrafish embryo assessed as induction of changes in lower jaw region at 3000 uM; format: organism-based; conditions: in vivo; summary of the method: as §4

**Q.** Which Activity (Danio rerio [1]) does the source give for `CCOC(=O)c1c(-c2ccccc2)csc1-n1c(-c2ccc(C)cc2)cc2nc3ccccc3nc21` here?
**A.** The Activity was “Non-toxic”.

**Q.** And the NOAEL (Danio rerio [2])?
**A.** Its NOAEL is 3 µM.

**Q.** And the Activity (Danio rerio [3])?
**A.** Its Activity is “Non-toxic”.

**Q.** And the Activity (Danio rerio [4])?
**A.** Its Activity is “Active”.

**Q.** And the Activity (Danio rerio [5])?
**A.** Its Activity is “Non-toxic”.

**Q.** And the EC50 (Danio rerio [6])?
**A.** The EC50 was 1830 nM.

**Q.** And the Activity (Danio rerio [7])?
**A.** Its Activity is “Non-toxic”.

**Q.** What about the NOAEL (Danio rerio [8]) of the same molecule?
**A.** Its NOAEL is 10 µM.

**Q.** What about the MTC (Danio rerio [9]) of the same molecule?
**A.** Its MTC is 1 µM.

**Q.** What about the NOAEL (Danio rerio [9]) of the same molecule?
**A.** Its NOAEL is 3 µM.

**Q.** And the Activity (Danio rerio [10])?
**A.** Its Activity is “Non-toxic”.

**Q.** What about the Activity (Danio rerio [11]) of the same molecule?
**A.** The Activity was “Non-toxic”.

**Q.** What about the Activity (Danio rerio [12]) of the same molecule?
**A.** Its Activity is “Non-toxic”.

**Q.** And the Activity (Danio rerio [13])?
**A.** The Activity was “Toxic”.

**Q.** What about the Activity (Danio rerio [14]) of the same molecule?
**A.** Its Activity is “Non-toxic”.

**Q.** What about the selectivity ratio [15] of the same molecule?
**A.** Its selectivity ratio is 1.64.

**Q.** And the inhibition [16]?
**A.** Its inhibition is 78%.

**Q.** What about the Activity (Danio rerio [17]) of the same molecule?
**A.** The Activity was “Non-toxic”.

**Q.** And the Activity (Danio rerio [18])?
**A.** The Activity was “Non-toxic”.

**Q.** And the Activity (Danio rerio [19])?
**A.** Its Activity is “Non-toxic”.

**Q.** What about the Activity (Danio rerio [20]) of the same molecule?
**A.** The Activity was “inactive”.

**Q.** What about the Activity (Danio rerio [21]) of the same molecule?
**A.** The Activity was “Toxic”.

**Q.** And the Activity (Danio rerio [22])?
**A.** Its Activity is “Non-toxic”.

**Q.** And the Activity (Danio rerio [23])?
**A.** The Activity was “Non-toxic”.

**Q.** Which Activity (Danio rerio [24]) does the source give for `CCC1(c2ccccc2)C(=O)NC(=O)NC1=O` [PHENOBARBITAL] here?
**A.** The Activity was “Toxic”.

**Q.** And the Activity (Danio rerio [25])?
**A.** Its Activity is “Toxic”.

**Q.** And the Activity (Danio rerio [26])?
**A.** Its Activity is “Toxic”.

**Q.** What about the Activity (Danio rerio [27]) of the same molecule?
**A.** Its Activity is “Toxic”.

**Q.** And the Activity (Danio rerio [28])?
**A.** The Activity was “Toxic”.

**Q.** What about the Activity (Danio rerio [29]) of the same molecule?
**A.** The Activity was “Toxic”.

**Q.** What about the Activity (Danio rerio [30]) of the same molecule?
**A.** The Activity was “Toxic”.

**Q.** What about the Activity (Danio rerio [31]) of the same molecule?
**A.** Its Activity is “Toxic”.

**Q.** What about the Activity (Danio rerio [32]) of the same molecule?
**A.** The Activity was “Toxic”.

**Q.** And the Activity (Danio rerio [33])?
**A.** Its Activity is “Toxic”.

**Q.** And the Activity (Danio rerio [34])?
**A.** Its Activity is “Toxic”.

**Q.** And the Activity (Danio rerio [35])?
**A.** Its Activity is “Toxic”.
